The record followed here is ChEMBL document CHEMBL1150391, “Pyridinium cationic-dimer antimalarials, unlike chloroquine, act selectively between the schizont stage and the ring stage of Plasmodium falciparum” (Bioorg Med Chem, 2008).

Assay [1] concerns Plasmodium falciparum. Briefly: Antimalarial activity as reduced parasitaemia after 72 hrs against chloroquine-sensitive Plasmodium falciparum FCR3 in human erythrocytes by Diff-Quick stain. The assay is classed as functional, organism-based. Particulars: FCR3, 72 h. The procedure, abridged:
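FCR-3 grown in type A human RBCs (5% hematocrit stock culture) in RPMI 1640 with HEPES, NaHCO3, gentamicin and 10% heat-inactivated type A human serum. Assay: 0.3% parasitemia, 3% final hematocrit, DMSO compound dilutions; 72 h, 37 °C, 5% CO2/5% O2/90% N2. Parasitemia read from Diff-Quik thin films. Duplicate wells, mean of three experiments; IC50 taken from the growth-inhibition curve.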

In another assay the test system is FM3A. Description: Cytotoxicity against mouse FM3A cells assessed as inhibition of increase in cell density after 48 hrs. The assay is classed as cell-based. The procedure, abridged:
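Mouse mammary tumor FM3A (subclone F28-7) cells kept in suspension in ES medium with 2% heat-inactivated FBS, seeded at 5 × 10⁴ cells/mL, compounds added in DMSO. 48 h, 37 °C, 5% CO2; cells counted microscopically. Duplicate wells, mean of three experiments; IC50 is the concentration giving 50% inhibition of cell-density increase versus control.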

The subject of assay [2] is Plasmodium falciparum. Description: Antimalarial activity as synchronized ring-stage of chloroquine-sensitive Plasmodium falciparum FCR3 infected human erythrocytes at 5 uL by Diff-Quick stain. The assay is classed as functional, organism-based. The procedure, abridged: (§1)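 Cultures synchronized twice with 5% D-sorbitol 40 h apart (>80% rings); stage checked microscopically before dosing. Compound added at ring, middle trophozoite, late trophozoite or schizont stage; 5% erythrocytes, about 1.0% parasitemia, compound in 0.1% DMSO at 100 times the IC50. 48 h, 37 °C; medium and compound renewed at 24 h. Infection ratio counted per at least 2000 erythrocytes in Diff-Quik films every 6 h; duplicate, versus compound-free control.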

Assay [3] deals with Plasmodium falciparum. Briefly: Antimalarial activity as synchronized middle trophozoites of chloroquine-sensitive Plasmodium falciparum FCR3 in human erythrocytes at 5 uL by Diff-Quick stain. The assay is classed as functional, organism-based. The procedure, abridged:
as §1

Assay [4] deals with Plasmodium falciparum. Briefly: Antimalarial activity as synchronized late trophozoites of chloroquine-sensitive Plasmodium falciparum FCR3 in human erythrocytes at 5 uL by Diff-Quick stain. The assay is classed as functional, organism-based. An outline of the steps:
as §1

Assay [5] concerns Plasmodium falciparum. Briefly: Antimalarial activity as synchronized schizonts of chloroquine-sensitive Plasmodium falciparum FCR3 in human erythrocytes at 5 uL by Diff-Quick stain. The assay is classed as functional, organism-based. An outline of the steps: as §1

SMILES strings stand for the structures. Activity calls are given as the source filed them. The calls are words filed in the database; no cut-off is given here.

Broadly, the EC50 is the concentration that produces a half-maximal response. Turning to `N#Cc1ccc(NC(=O)c2cc[n+](CCCCCCCCCC[n+]3ccc(C(=O)Nc4ccc(C#N)cc4)cc3)cc2)cc1`, the 50% effective concentration (EC50) in the assay on Plasmodium falciparum [1] came to 35 nM; in the assay on FM3A, 42400 nM.
`O=C(Nc1ccccc1)c1cc[n+](CCCCCCCCCC[n+]2ccc(C(=O)Nc3ccccc3)cc2)cc1`: the values for the half-maximal effective concentration (EC50) in the assay on Plasmodium falciparum [1] and with FM3A were 29 nM and 42800 nM, respectively. Besides, the outcome in the assay with Plasmodium falciparum [2], in the assay with Plasmodium falciparum [3] and in the assay with Plasmodium falciparum [4] was inactive. Besides, the result in the assay on Plasmodium falciparum [5] was Active.
For `CCCCNC(=O)c1cc[n+](CCCCCCCCCCCC[n+]2ccc(C(=O)NCCCC)cc2)cc1`, the EC50 is 100 nM in the assay with Plasmodium falciparum [1] and 52900 nM with FM3A.
In the same order, the values of `O=C(Nc1ccc(C(F)(F)F)cc1)c1cc[n+](CCCCCCCCCC[n+]2ccc(C(=O)Nc3ccc(C(F)(F)F)cc3)cc2)cc1` are 33 nM and 5180 nM.
For `Cc1ccc(NC(=O)c2cc[n+](CCCCCCCCCC[n+]3ccc(C(=O)Nc4ccc(C)cc4)cc3)cc2)cc1`, the concentration for a half-maximal effect (EC50) amounted to 39 nM with Plasmodium falciparum [1] and 25600 nM with FM3A.
In the case of `O=C(Nc1ccc(F)cc1)c1cc[n+](CCCCCCCCCC[n+]2ccc(C(=O)Nc3ccc(F)cc3)cc2)cc1`, the values for the EC50 in the assay with Plasmodium falciparum [1] and in the assay on FM3A were 21 nM and 27800 nM, respectively.
The corresponding values for `O=C(Nc1ccc(I)cc1)c1cc[n+](CCCCCCCCCC[n+]2ccc(C(=O)Nc3ccc(I)cc3)cc2)cc1` are 12 nM and 1420 nM.
`CCCCCCNC(=O)c1cc[n+](CCCCCCCCCC[n+]2ccc(C(=O)NCCCCCC)cc2)cc1`: the half-maximal effective concentration (EC50) was 5 nM in the assay with Plasmodium falciparum [1] and 10500 nM with FM3A. For the same molecule, the outcome with Plasmodium falciparum [2], with Plasmodium falciparum [3] and in the assay with Plasmodium falciparum [4] was inactive. Also, the result with Plasmodium falciparum [5] was Active.
For the molecule `O=C(Nc1ccc([N+](=O)[O-])cc1)c1cc[n+](CCCCCCCCCC[n+]2ccc(C(=O)Nc3ccc([N+](=O)[O-])cc3)cc2)cc1`, the half-maximal effective concentration (EC50) with Plasmodium falciparum [1] was determined as 74 nM; in the assay on FM3A, 5990 nM.
In the same order, the values of `O=C(Nc1ccc(Cl)cc1)c1cc[n+](CCCCCCCCCC[n+]2ccc(C(=O)Nc3ccc(Cl)cc3)cc2)cc1` are 8 nM and 1890 nM.
In the same order, the values of `O=C(Nc1ccc(Br)cc1)c1cc[n+](CCCCCCCCCC[n+]2ccc(C(=O)Nc3ccc(Br)cc3)cc2)cc1` are 15 nM and 1390 nM.
